The text below walks through data of ChEMBL document CHEMBL2021780, “Antineoplastic agents. 548. Synthesis of iodo- and diiodocombstatin phosphate prodrugs” (J Nat Prod, 2012).

The term solubility denotes the dissolved amount per volume that the medium holds. As a reminder, the GI50 is the concentration at which growth is held to half of that of the control. Broadly, the IC50 is the concentration that inhibits the measured activity by half. Usually inhibition stands for the share of the control response that was lost under treatment. By MIC is commonly meant the smallest concentration in the dilution series that meets the test's criterion for growth inhibition.

In brackets after ≈: the same amount, converted by molar mass. Activity calls are given as the source filed them.

Data set [1] in a line: Solubility of the compound in water. In kind it is physicochemical. The conditions noted are these: buffer. Put shortly: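 Solubility expressed as amount dissolving in 1 mL H₂O at 25 °C.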
In data set [2] the test system is P388. As to the kind of experiment: Growth inhibition of mouse P388 cells after 48 hrs by Z1 Beckman/Coulter particle counter analysis. In kind it is functional. As to conditions: P388, 48 h, read-out: ED50 (the source's name). The method, boiled down:
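Mouse P388 leukemia cells were incubated 24 h in 10% horse serum/Fisher medium, then exposed 48 h to serial compound dilutions. ED50 was calculated from cell counts on a Coulter Z1 particle counter.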

Data set [3] deals with BXPC-3. The data set can be described thus: Growth inhibition of human BxPC3 cells after 48 hrs by sulforhodamine B assay. In kind it is functional. The conditions noted are these: BXPC-3, 48 h. Put shortly:
(§1)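 NCI sulforhodamine B assay. Cells were seeded in 5% FBS/RPMI-1640 and incubated 24 h. Serial compound dilutions were then added for 48 h. Cells were fixed with trichloroacetic acid, stained with SRB and read by microplate reader. GI50 is the concentration giving 50% reduction in net protein increase, calculated from optical density data.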
Background: The SRB assay estimates cell density from bound dye.

The subject of data set [4] is MCF7. As to the kind of experiment: Growth inhibition of human MCF7 cells after 48 hrs by sulforhodamine B assay. In kind it is functional. The conditions noted are these: MCF7, 48 h. The method, boiled down:
as §1

For data set [5], the system named is SF-268. As to the kind of experiment: Growth inhibition of human SF268 cells after 48 hrs by sulforhodamine B assay. In kind it is functional. As to conditions: SF-268, 48 h. The method, boiled down: as §1
Data set [6] has as its system NCI-H460. As to the kind of experiment: Growth inhibition of human NCI-H460 cells after 48 hrs by sulforhodamine B assay. In kind it is functional. As to conditions: NCI-H460, 48 h. Put shortly: as §1
The test system of data set [7] is KM-20L2. The data set can be described thus: Growth inhibition of human KM20L2 cells after 48 hrs by sulforhodamine B assay. The conditions noted are these: KM-20L2, 48 h. In kind it is functional. Put shortly: as §1
Data set [8] deals with DU-145. As to the kind of experiment: Growth inhibition of human DU145 cells after 48 hrs by sulforhodamine B assay. In kind it is functional. The conditions noted are these: DU-145, 48 h. Put shortly: as §1
The nature of data set [9]: Growth inhibition of human KAT4 cells after 48 hrs by sulforhodamine B assay. In kind it is functional. As to conditions: KAT-4, 48 h.
In data set [10] the test system is SW-1736. As to the kind of experiment: Growth inhibition of human SW1736 cells after 48 hrs by sulforhodamine B assay. In kind it is functional. The conditions noted are these: SW-1736, 48 h.
Data set [11] relates to HUVEC. The data set can be described thus: Antiangiogenic activity in HUVEC assessed as cell growth inhibition after 48 hrs by sulforhodamine B assay. In kind it is functional, cell-based. The conditions noted are these: Homo sapiens. The method, boiled down: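 HUVECs were grown in EGM-2 medium and tested with the standard SRB growth assay following NCI Developmental Therapeutics Program Matrigel antiangiogenesis protocols. IC50 (concentration causing 50% inhibition) was calculated from plotted data.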

Data set [12] concerns HUVEC. The data set can be described thus: Antiangiogenic activity in HUVEC assessed as reduction of cord length at 0.001 ug/ml after 24 hrs by matrigel assay relative to control. In kind it is functional, Homo sapiens. More on the design: scale not given: the % may be the effect or the level left. The method, boiled down: (§2)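 Commercial HUVECs grown in EGM-2 were seeded at 2 × 10⁵ cells/mL onto Matrigel, which had been polymerized 15 min at rt and then 30 min at 37 °C, per NCI DTP protocol. Compound was added and cells were incubated 24 h, then imaged by inverted microscopy. Cord length and junction number were scored against untreated control on a scale from − (none) to +++ (same as control), with ++ = 50% of control.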

The subject of data set [13] is HUVEC. The data set can be described thus: Antiangiogenic activity in HUVEC assessed as reduction of number of junctions at 0.001 ug/ml after 24 hrs by matrigel assay relative to control. In kind it is functional, Homo sapiens. More on the design: scale not given: the % may be the effect or the level left. The method, boiled down: as §2
Data set [14] concerns HUVEC. As to the kind of experiment: Antiangiogenic activity in HUVEC assessed as cell growth at 0.01 ug/ml after 24 hrs by sulforhodamine B assay relative to control. In kind it is functional, Homo sapiens.
The subject of data set [15] is HUVEC. As to the kind of experiment: Antiangiogenic activity in HUVEC assessed as cell growth at 0.001 ug/ml after 24 hrs by sulforhodamine B assay relative to control. In kind it is functional, Homo sapiens. As to conditions: for growth at 0.001 µg/mL: Homo sapiens, HUVEC, 24 h, read-out: Activity.
Data set [16] relates to HUVEC. The data set can be described thus: Antiangiogenic activity in HUVEC assessed as cell growth at 0.0001 ug/ml after 24 hrs by sulforhodamine B assay relative to control. In kind it is functional, Homo sapiens.
Data set [17] has as its system HUVEC. As to the kind of experiment: Antiangiogenic activity in HUVEC assessed as cell growth at 0.00001 ug/ml after 24 hrs by sulforhodamine B assay relative to control. In kind it is functional. As to conditions: Homo sapiens, read-out: Activity.
Data set [18] deals with HUVEC. As to the kind of experiment: Antiangiogenic activity in HUVEC assessed as cell growth at 0.1 ug/ml after 24 hrs by sulforhodamine B assay relative to control. In kind it is functional, Homo sapiens. The conditions noted are these: Homo sapiens, HUVEC, 24 h; read-out: Activity.
Data set [19] in a line: Inhibition of purified tubulin assembly after 20 mins. Put shortly:
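Purified tubulin at 10 μM in 0.8 M monosodium glutamate (pH 6.6), 0.4 mM GTP and 4% (v/v) DMSO, with varying compound concentrations. Extent of assembly was measured after 20 min at 30 °C.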

Data set [20] relates to HUVEC. As to the kind of experiment: Antiangiogenic activity in HUVEC assessed as reduction of cord length at 0.01 ug/ml after 24 hrs by matrigel assay relative to control. In kind it is functional. As to conditions: Homo sapiens. Put shortly:
as §2

The test system of data set [21] is HUVEC. As to the kind of experiment: Antiangiogenic activity in HUVEC assessed as reduction of cord length at 0.0001 ug/ml after 24 hrs by matrigel assay relative to control. In kind it is functional. The conditions noted are these: Homo sapiens. Put shortly: (§3)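 Matrigel was polymerised in wells (15 min rt, then 30 min 37 °C). HUVECs (2 × 10⁵ cells/mL) were added with compound and incubated 24 h, then imaged by inverted microscope. Cord length and junction number were scored semi-quantitatively versus untreated control (− none to +++ same as control).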

The test system of data set [22] is HUVEC. As to the kind of experiment: Antiangiogenic activity in HUVEC assessed as reduction of cord length at 0.00001 ug/ml after 24 hrs by matrigel assay relative to control. In kind it is functional, cell-based. As to conditions: Homo sapiens. Put shortly: as §2
Data set [23] deals with HUVEC. The data set can be described thus: Antiangiogenic activity in HUVEC assessed as reduction of cord length at 0.1 ug/ml after 24 hrs by matrigel assay relative to control. In kind it is functional, cell-based. The conditions noted are these: Homo sapiens. Put shortly: as §2
Data set [24] relates to HUVEC. As to the kind of experiment: Antiangiogenic activity in HUVEC assessed as reduction of number of junctions at 0.01 ug/ml after 24 hrs by matrigel assay relative to control. In kind it is functional. As to conditions: Homo sapiens. Put shortly: as §2
Data set [25] has as its system HUVEC. The data set can be described thus: Antiangiogenic activity in HUVEC assessed as reduction of number of junctions at 0.0001 ug/ml after 24 hrs by matrigel assay relative to control. In kind it is functional. As to conditions: Homo sapiens. Put shortly: as §3
The subject of data set [26] is HUVEC. As to the kind of experiment: Antiangiogenic activity in HUVEC assessed as reduction of number of junctions at 0.00001 ug/ml after 24 hrs by matrigel assay relative to control. In kind it is functional, cell-based. The conditions noted are these: Homo sapiens. Put shortly: as §2
For data set [27], the system named is HUVEC. As to the kind of experiment: Antiangiogenic activity in HUVEC assessed as reduction of number of junctions at 0.1 ug/ml after 24 hrs by matrigel assay relative to control. In kind it is functional, cell-based. As to conditions: Homo sapiens. Put shortly:
as §2

A short description of data set [28]: Displacement of [3H]colchicine from tubulin at 1 uM after 10 mins. Put shortly:
(§4)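 [³H]colchicine binding: 1.0 μM tubulin with 5.0 μM [³H]colchicine and compound, incubated 10 min at 37 °C. The tubulin–colchicine complex was separated from unbound label by retention on DEAE-cellulose filters. Result is inhibition of radiolabel binding.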

Data set [29] can be described thus: Displacement of [3H]colchicine from tubulin at 10 uM after 10 mins. The method, boiled down: as §4
In general terms: In a radioligand displacement assay an active substance lowers the binding of a labelled ligand.

Data set [30] concerns Micrococcus luteus. The data set can be described thus: Antibacterial activity against Micrococcus luteus Presque Isle 456 by broth microdilution method. In kind it is functional. Put shortly:
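Broth microdilution per NCCLS bacterial (M7-A5) and yeast standards. Compounds were reconstituted in sterile DMSO and diluted in the appropriate medium just before testing. MIC is the lowest concentration giving complete inhibition of visible growth (optically clear). Assays were repeated on separate days.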

The mark [31] stands for this setting: Homo sapiens, HUVEC, 24 h, read-out: Activity.

Consider `COc1ccc(/C=C\c2cc(I)c(OC)c(OC)c2)cc1OP(=O)([O-])[O-].[K+].[K+]`, for which the solubility in data set [1] came out at 14000 µg/mL. For the same molecule, the EC50 in data set [2] came out at 2.1 ng/mL. Also, the GI50 in data set [3] is 381 ng/mL; in [4] it was 6.4 ng/mL; in data set [5] it was 5.7 ng/mL; in data set [6], 4.3 ng/mL; in data set [7], 410 ng/mL; in data set [8] it was 3.8 ng/mL. The results for the GI50 in [9] and in [10] were 370 ng/mL and above 10000 ng/mL, respectively. For the same molecule, the IC50 in data set [11] worked out at 0.25 ng/mL. Further, the Activity is given as 50% in data set [12], 75% in [13], 1% in [14] and 77% in data set [16]. Further, the growth at 0.001 µg/mL in data set [15] is 10%. Besides, the growth at 10 pg/mL in [17] amounted to 95%.
As to `COc1ccc(/C=C\c2cc(I)c(OC)c(OC)c2)cc1OP(=O)([O-])[O-].[Na+].[Na+]`, the solubility in data set [1] stood at 2000 µg/mL. Also, in [2], the EC50 came out at 2 ng/mL. The GI50 in data set [3] is 469 ng/mL; in data set [4], 18 ng/mL; in data set [5], 18 ng/mL; in data set [6], 17 ng/mL; in data set [7], above 1000 ng/mL; in [8] it was 11 ng/mL. Further, the IC50 in [11] was 0.35 ng/mL; in data set [19], above 40000 nM. Besides, the Activity amounted to 14% in [14], 5% in [15] and 104% in data set [16]. Moreover, the growth at 0.1 µg/mL in data set [18] stood at 7%.
Regarding `COc1ccc(/C=C\c2cc(I)c(OC)c(OC)c2)cc1OP(=O)(O)O`, the result in [20], in [12] (Homo sapiens), in data set [23], in data set [24], in data set [13] (Homo sapiens) and in [27] was Active. In addition, the result in data set [21], in data set [22], in [25] and in data set [26] was inactive.
`COc1ccc(/C=C\c2cc(I)c(OC)c(I)c2)cc1O`: in data set [2], the EC50 came to 2.8 ng/mL (≈ 5.51 nM). The GI50 in data set [3] came out at 38 ng/mL (≈ 74.8 nM); in data set [4], 2.7 ng/mL (≈ 5.31 nM); in [5], 3.6 ng/mL (≈ 7.09 nM); in data set [6] it was 3.4 ng/mL (≈ 6.69 nM); in data set [7] it was 150 ng/mL (≈ 295 nM); in data set [8], 2.1 ng/mL (≈ 4.13 nM). Also, the GI50 in data set [9] amounted to 39 ng/mL (≈ 76.8 nM); in [10] it was 1200 ng/mL (≈ 2360 nM). Also, the IC50 in [11] is 0.28 ng/mL (≈ 0.551 nM); in [19], 1500 nM. For the same molecule, the result in data set [20], in data set [12] (Homo sapiens), in data set [24] and in [13] (Homo sapiens) was Active. In addition, the outcome in data set [21] and in data set [25] was inactive. The growth at 0.01 µg/mL in data set [14] (setting [31]) came to 4%. The growth at 0.001 µg/mL in data set [15] was 8%. Further, the growth at 0.0001 µg/mL in [16] (setting [31]) stood at 84%. Also, the growth at 10 pg/mL in [17] was determined as 87%. Moreover, the values for the inhibition in [28] and in data set [29] were 95% and 100%, respectively. Moreover, in data set [30], 4000 ng/mL (≈ 7870 nM) was the least that counted as inhibitory (MIC).
